Data from ChEMBL document CHEMBL2413028, “1-Hydroxypyrazole as a bioisostere of the acetic acid moiety in a series of aldose reductase inhibitors” (Bioorg Med Chem, 2013).

What was measured:
Rattus norvegicus = species on record: Rattus norvegicus; experiment: Selectivity index, ratio of IC50 for partially purified Fischer-344 rat kidney ALR1 to IC50 for partially purified Fischer-344 rat lens ALR2; conditions: Lens of camera-type eye
[1] = target: Aldo-keto reductase family 1 member A1 (Rattus norvegicus, UniProt P51635); experiment: Inhibition of partially purified Fischer-344 rat kidney ALR1 using D,L-glycuronate as substrate assessed as NADPH consumption by spectrophotometry
Sequence of Aldo-keto reductase family 1 member A1 (P51635 whole entry, looked up): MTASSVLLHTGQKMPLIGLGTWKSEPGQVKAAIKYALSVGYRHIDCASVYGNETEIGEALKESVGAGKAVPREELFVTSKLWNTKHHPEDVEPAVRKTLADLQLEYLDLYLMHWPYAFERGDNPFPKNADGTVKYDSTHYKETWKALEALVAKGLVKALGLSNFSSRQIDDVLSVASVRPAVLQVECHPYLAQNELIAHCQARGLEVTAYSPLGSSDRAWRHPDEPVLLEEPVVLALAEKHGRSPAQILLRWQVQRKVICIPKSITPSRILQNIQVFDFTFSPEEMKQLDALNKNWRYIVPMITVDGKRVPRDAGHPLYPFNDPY
How it was run: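 Kidneys from Fischer-344 rats of both sexes homogenized in 3 vol 10 mM sodium phosphate buffer; 10,000g supernatant taken through ammonium sulfate fractions at 40%, 50% and 75% saturation. Last pellet redissolved in 10 mM sodium phosphate pH 7.2 with 2.0 mM EDTA and 2.0 mM β-mercaptoethanol, DEAE-treated, stored at −80 °C. Substrate D-glycuronate at 37 °C. NADPH loss read at 340 nm. Five concentrations, triplicate; IC50 by least squares on linear part of log(dose)–response.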

[2] = target: Aldo-keto reductase family 1 member B1 (Rattus norvegicus, UniProt P07943); experiment: Inhibition of partially purified Fischer-344 rat lens ALR2 using D,L-glyceraldehyde as substrate assessed as NADPH consumption by spectrophotometry; parameters: species or system Lens of camera-type eye
How it was run: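 Supernatant brought to 40% ammonium sulfate saturation and spun again; supernatant used directly or kept ≤24 h at −80 °C. Compounds dissolved in 0.2 M NaHCO3. Substrate D,L-glyceraldehyde at 30 °C; NADPH loss at 340 nm. Five concentrations, triplicate; IC50 by least-squares fit of linear log(dose)–response region.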

| Structure (SMILES) | Ratio IC50 (Rattus norvegicus) | IC50 [1] [µM] | IC50 [2] [µM] |
| --- | --- | --- | --- |
| O=C(c1ccc(-c2ccccc2)cc1)c1ccn(-c2cnn(O)c2)c1 | 88.9 | 62.1 | 0.698 |
| O=C(O)Cn1cccc1C(=O)c1ccc(-c2ccccc2)cc1 | > 14.3 | > 100 | 7 |
| COc1ccc(C(=O)c2cccn2-c2cnn(O)c2)cc1 | > 6.67 | > 100 | 15.1 |
| O=C(O)Cn1ccc(C(=O)c2ccccc2)c1 | > 50.8 | > 100 | – |
| O=C(c1ccccc1)c1ccn(-c2cnn(O)c2)c1 | 9.46 | 10.8 | 1.14 |
| O=C(c1ccccc1)c1cccn1-c1cnn(O)c1 | > 7.41 | > 100 | 13.5 |
| COc1ccc(C(=O)c2cccn2CC(=O)O)cc1 | > 21.9 | > 100 | 4.57 |
| O=C(O)Cn1ccc(C(=O)c2ccc(-c3ccccc3)cc2)c1 | 153 | 52.5 | 0.344 |
| O=C(c1ccc(-c2ccccc2)cc1)c1cccn1-c1cnn(O)c1 | > 10.2 | > 100 | 9.81 |
| O=C(O)Cn1cccc1C(=O)c1ccccc1 | > 4.54 | > 100 | 22 |
| COc1ccc(C(=O)c2ccn(-c3cnn(O)c3)c2)cc1 | 11.2 | 10.8 | 0.708 |
| COc1ccc(C(=O)c2ccn(CC(=O)O)c2)cc1 | > 62.4 | > 100 | 1.6 |
